A selection: hits, their analogues and other compounds. The true share with any hit is near 4.5%.
CHO parental Ca: ATP-evoked calcium signal inhibitors, parental CHO, primary screen, counter-screen for OX1R antagonist project, cell-based, fluorescence, Fluo-8 calcium dye; parental CHO-K1, ATP-induced calcium, Fluo-8 fluorescence; inhibition, % at 5.6 µM; hit rate 0.63% among 330,000; AID 463079, 2010;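 active means inhibition above that plate's mean sample inhibition plus 3 SD, cut at about 26% in these data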;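 further: 0% = ATP-challenged DMSO wells and 100% = DMSO wells without ATP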
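test system = CHO parental line | reagent = ATP stimulus | measured by = intracellular calcium via Fluo-8 no-wash fluorescent dye | control set = ATP and no-ATP DMSO wells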
TAAR1 antagonist: human TAAR1 antagonists, primary screen, Fluo-8 calcium fluorescence, CHO RD-HGA16 cells. antagonist. inhibition, % at 3 µM. hit rate 1.5% among 360,000. AID 624466, 2012;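 active means inhibition above a per-plate cutoff, the mean inhibition of test compounds on that plate plus 3 SD, cut at about 49% in these data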;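 further: 0% = DMSO plus EC80 beta-PEA response and 100% = DMSO alone without agonist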
Target sequence (Q96RJ0 whole entry, looked up): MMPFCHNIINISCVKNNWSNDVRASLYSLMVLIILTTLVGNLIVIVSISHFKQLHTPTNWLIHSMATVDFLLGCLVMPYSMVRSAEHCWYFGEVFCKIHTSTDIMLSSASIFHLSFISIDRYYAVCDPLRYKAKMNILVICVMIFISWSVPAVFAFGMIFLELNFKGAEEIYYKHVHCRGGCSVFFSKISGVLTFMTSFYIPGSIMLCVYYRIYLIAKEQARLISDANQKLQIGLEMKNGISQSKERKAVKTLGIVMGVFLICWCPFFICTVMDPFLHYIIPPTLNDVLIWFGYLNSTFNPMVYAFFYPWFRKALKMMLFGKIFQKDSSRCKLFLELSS
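Test system – hTAAR1-expressing CHO RD-HGA16 cells, Gα16-coupled · Reagent – β-PEA at EC80 concentration, post-compound challenge · Compound dosing – 3 µM, single point · Timing – 140 s kinetic read after compound, 140 s after agonist · Detection – Fluo-8 intracellular calcium dye fluorescence, real-time kinetic reads · Control set – DMSO and EC80 PEA controls · Repeats – n of 1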
TAAR1 ag: human TAAR1 agonists, primary screen, Fluo-8 calcium fluorescence, CHO RD-HGA16 cells. Trace amine-associated receptor 1 (Homo sapiens), Q96RJ0. vehicle wells 0%, saturating PEA agonist 100%. activation, % at 3 µM. hit rate 0.99% among 360,000. AID 624467, 2012;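 active means activation above the mean activation of all test compounds in the run plus 3 SD, cut at about 38% in these data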
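Test system: RD-HGA16 (CHO) cells co-expressing Gα16 and hTAAR1 / Benchmarks: DMSO vehicle as 0%, PEA at EC100 as 100% / Repeats: no replicates (n 1) / Measure: % activation from peak over basal fluorescence ratio, DMSO-to-PEA scaled / Timing: 17-24 h plating, Fluo-8 75 min 37 °C, 30 min RT / Technique: kinetic Fluo-8 calcium fluorescence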
OX1R antag-1: OX1R (HCRTR1) antagonists, primary screen, fluorescence, CHO/OX1R cells, Fluo-8 calcium, orexin A. Fluo-8 calcium fluorescence. AID 434989, 2010. inhibition, % at 5 µM. hit rate 0.43% among 330,000. Orexin/Hypocretin receptor type 1 (Homo sapiens), O43613;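 active means inhibition above its plate's threshold, mean inhibition of all tested compounds on the plate plus 3 SD, cut at about 37% in these data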;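 further: 0% = orexin A challenge wells and 100% = SB-334867-A antagonist wells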
OX1R antag-2: antagonists of human orexin 1 receptor (OX1R); Orexin/Hypocretin receptor type 1 (Homo sapiens), O43613; OX1R-expressing cells, FRET antagonist read-out; inhibition, % at 6.6 µM; hit rate 1.8% among 330,000; AID 485270, 2010; in the data active means inhibition mostly above about 38%, no sharp cut-off; inactive means mostly below about 40%;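 further: 0% = agonist challenge alone and 100% = reference antagonist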
GPR7 antag: GPR7 receptor antagonists, primary screen, cell-based, fluorescence, single concentration | inhibition, % at 4.4 µM | Neuropeptides B/W receptor type 1 (Homo sapiens), P48145 | GPR7-expressing cells, fluorescence antagonist assay | hit rate 1.1% among 290,000; in the data active means inhibition above about 16%, passing the limit was not always enough;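 further: cells stimulated with the agonist NPW; 0% = agonist with vehicle and 100% = vehicle without agonist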
Target sequence (P48145 whole entry, looked up): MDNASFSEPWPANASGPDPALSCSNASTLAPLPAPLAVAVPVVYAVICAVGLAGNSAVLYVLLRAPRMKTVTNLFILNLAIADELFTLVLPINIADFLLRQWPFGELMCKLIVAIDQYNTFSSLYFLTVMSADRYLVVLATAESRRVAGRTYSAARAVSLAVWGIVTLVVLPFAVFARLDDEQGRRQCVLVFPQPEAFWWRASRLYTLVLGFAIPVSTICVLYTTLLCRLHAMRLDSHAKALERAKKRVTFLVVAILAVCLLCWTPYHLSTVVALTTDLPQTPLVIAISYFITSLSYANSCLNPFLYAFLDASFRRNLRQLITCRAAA
Starred values were filed as active, the others as inactive; . = no result given.

SMILES | CHO parental Ca | TAAR1 antagonist | TAAR1 ag | OX1R antag-1 | OX1R antag-2 | GPR7 antag
CC(=O)Nc1ccc(S(=O)(=O)c2cc(O)ccc2O)cc1 | . | -17 | 7 | . | . | -9
COc1ccc(N2C(=O)c3n[nH]c(C)c3C2c2ccccc2)cc1 (stereo not drawn) | . | -16 | 0 | . | . | .
COC(=O)[C@H](Cc1ccccc1)N1CC=CS1(=O)=O | . | -10 | 1 | . | . | .
O=[N+]([O-])c1cncc([N+](=O)[O-])c1Nc1cccc(O)c1 | -6 | -8 | 2 | 4 | 56* | 10
O=C(NCc1ccco1)C(=O)NCC1OCCCN1S(=O)(=O)c1ccccc1 (stereo not drawn) | -2 | -2 | 0 | 13 | 5 | -9
O=C(COc1ccc(C(=O)c2ccccc2)cc1)Nc1cccnc1 | 52* | 28 | 5 | 8 | 18 | 11
COc1ccc(O)c(-c2cn[nH]c2-c2cccs2)c1 | -1 | 4 | -3 | -10 | 11 | 20*
CCCCCCCCN1C(=O)[C@@H](CC(=O)NCCCN2CCCC2=O)C[C@@]2(C(=O)OC)C1=C[C@H](C(C)(C)C)O[C@@H]2C | . | -24 | -2 | . | . | .
CCOC(=O)C1=C(COC(=O)c2cc([N+](=O)[O-])ccc2Cl)NC(=O)NC1C (stereo not drawn) | . | 1 | 6 | . | . | .
COCCn1c(SCC#N)nnc1-c1ccc([N+](=O)[O-])cc1 | -6 | 22 | 8 | -15 | 72* | 2
CCCN1C(=O)/C(=C\C=C2/Sc3ccccc3N2CCO)SC1=S | -22 | 3 | 9 | 10 | 31 | -3
O=C(Cc1ccccc1)N1O[C@H]2C=C[C@@H]1C2 | . | -19 | 2 | . | . | .
CCN(CC)S(=O)(=O)c1ccc(Cl)c(NC(=O)COc2ccc(OC)cc2)c1 | 21 | 58* | 27 | 2 | 13 | 1
CC(C)(C)n1nc(C2CC2)c(Br)c1NC(=O)c1ccccc1Cl | . | -22 | 4 | . | . | .
COc1ccc(C=O)cc1COc1ccc2c(c1)OCO2 | . | -3 | -2 | . | . | .
COc1cccc(CNC(=O)CCS(=O)(=O)c2cccc3nonc23)c1 | -16 | -14 | 11 | -14 | 59* | -10
Cc1ccc(C(=O)N/C(=C/c2ccc(-c3cc(C(F)(F)F)ccc3Cl)o2)C(=O)NCc2cccnc2)cc1 | -15 | 10 | -1 | 34 | 36* | -1
O=C(NC1=NCCS1)c1ccc(-c2ccc(Cl)cc2)o1 | -33 | -9 | 3 | -21 | 56* | 2
O=C(C1CCC1)N1CCc2cc(S(=O)(=O)NCCN3CCN(c4ccccc4F)CC3)ccc21 | 51* | 23 | 4 | 14 | 31 | 6
Cc1ccc(F)c(N=Cc2c(O)c3ccccc3oc2=O)c1 | -7 | 5 | -1 | -4 | 51* | -15
O=C(C(=O)N1CCC(CNC(=O)c2cccs2)CC1)c1cc2ccccc2o1 | . | -8 | 0 | . | . | .
CC(C)(C)C(=O)c1c(N)[nH]c(C(=O)c2ccccc2)c1-c1ccc([N+](=O)[O-])cc1 | . | 4 | 0 | . | . | .
COc1ccc(COc2cc(-c3cccc(OC)c3)nc3ccc(NC(=O)c4ccccc4)cc23)cc1 | -5 | 53* | 8 | -19 | 28 | 8
C/C(=N\N=c1/sc2ccccc2n1C)c1ccccn1 | -23 | -30 | 2 | -6 | 62* | 8
CC(=O)c1cccc(NC(=O)C2CCCN2S(=O)(=O)c2cccc3cccnc23)c1 (stereo not drawn) | 3 | -20 | 5 | 14 | 67* | -10
SMILES | CHO parental Ca | TAAR1 antagonist | TAAR1 ag | OX1R antag-1 | OX1R antag-2 | GPR7 antag
CNC(=O)c1ccsc1NC(=O)c1ccc2c(c1)CCCC2 | -2 | 51* | 3 | -10 | 40 | -18
CC(C)(C)c1ccc(C(=O)N2CCC(=O)N(C(CO)Cc3ccccc3)CC2)cc1 (stereo not drawn) | -10 | 35 | 46* | -21 | 43 | 24
c1csc(-c2nc(-c3ccc(-c4ccon4)s3)no2)c1 | -9 | -1 | 0 | 28 | 40* | -8
CN(C(=O)[C@H]1O[C@@H](n2cnc(C(N)=O)n2)[C@H](O)[C@@H]1O)c1ccccc1 | . | -2 | 2 | . | . | .
S=C(N/N=C/c1ccco1)NC1CC2CCC1C2 (stereo not drawn) | -10 | 9 | 2 | -5 | -4 | -5
CCCCn1c(SCC(=O)Nc2cc(NC(=O)c3ccco3)ccc2C)nc2ccccc2c1=O | -11 | -5 | 17 | -12 | 41* | 1
CC1C(=O)N(Cc2cn(CCC3OCCO3)nn2)CCS(=O)(=O)N1Cc1ccc(-c2ccc(Cl)cc2)cc1 (stereo not drawn) | . | 52* | 15 | . | . | .
CS(=O)(=O)N1CCN(c2ccccc2NC(=S)NC(=O)c2ccccc2[N+](=O)[O-])CC1 | -26 | 54* | 31 | -33 | 3 | -4
CC(=O)c1cccc(NC(=O)CCS(=O)(=O)c2cccc3nonc23)c1 | -3 | 0 | 6 | -11 | 58* | -5
COc1cccc(NC(=O)CN(C)C(=O)c2ccccc2Sc2ccccc2C#N)c1 | -14 | 17 | 7 | 24 | 39* | .
COc1ccc2cc(C3CC=C(CO)CN3S(=O)(=O)c3ccccc3[N+](=O)[O-])n(C(=O)OC(C)(C)C)c2c1 (stereo not drawn) | . | 50* | 3 | . | . | .
CC(=NNc1cc(C)c2cc(C)ccc2n1)c1ccccn1 | . | 39 | 24 | . | . | .
CC1CCN(c2cc(N(C)CCO)c([N+](=O)[O-])c3nonc23)CC1 | -4 | -15 | 1 | -13 | 39 | -8
CCc1nc2ccc(C(=O)Nc3cccc(OCC(=O)N(C)C)c3)cn2c1N(C)Cc1cc2ccccc2s1 | . | 71* | 9 | . | . | .
COC(=O)c1ccc(NC(=O)COC(=O)CCC2CCCC2)cc1 | -24 | 1 | -2 | -10 | 7 | .
COC(=O)[C@]12C[C@H](CC(=O)NCCC(C)C)C(=O)N(Cc3ccc4c(c3)OCO4)C1=C[C@H](C(C)(C)C)O[C@@H]2C | . | -32 | -2 | . | . | .
CC(=O)Nc1ccc(NC(=O)COC(=O)c2c3c(nc4ccccc24)CCN(Cc2ccccc2)C3)cc1 | -7 | 63* | 20 | -1 | 26 | -5
O=C(Nc1ccc([N+](=O)[O-])cc1)Nc1nc(-c2ccc(Cl)s2)cs1 | 57* | 3 | 11 | 28 | 28 | -7
O=C(NC1CCCC1)C(c1ccccc1)N(Cc1ccc2c(c1)OCO2)C(=O)Cc1cccs1 (stereo not drawn) | -1 | 51* | 17 | -23 | 59 | 10
